What is called inhibition is the share of the control response that was lost under treatment. The IC50 is the concentration at which inhibition is half-maximal.

Experiment [1] addresses T1, Tyrosine-protein kinase JAK1 (Homo sapiens, UniProt P23458). The experiment is described as follows: Inhibition of human JAK1 at 1 uM using GEEPLYWSFPAKKK as substrate after 40 mins in presence of [gamma-33P-ATP] by scintillation counting method relative to control.
The target of experiment [2] is Tyrosine-protein kinase JAK2 (Homo sapiens, UniProt O60674). Briefly: Inhibition of human JAK2 using KTFCGTPEYLAPEVRREPRILSEEEQEMFRDFDYIADWC as substrate after 40 mins in presence of [gamma-33P-ATP] by scintillation counting method.
Tyrosine-protein kinase JAK2, sequence (O60674 whole entry): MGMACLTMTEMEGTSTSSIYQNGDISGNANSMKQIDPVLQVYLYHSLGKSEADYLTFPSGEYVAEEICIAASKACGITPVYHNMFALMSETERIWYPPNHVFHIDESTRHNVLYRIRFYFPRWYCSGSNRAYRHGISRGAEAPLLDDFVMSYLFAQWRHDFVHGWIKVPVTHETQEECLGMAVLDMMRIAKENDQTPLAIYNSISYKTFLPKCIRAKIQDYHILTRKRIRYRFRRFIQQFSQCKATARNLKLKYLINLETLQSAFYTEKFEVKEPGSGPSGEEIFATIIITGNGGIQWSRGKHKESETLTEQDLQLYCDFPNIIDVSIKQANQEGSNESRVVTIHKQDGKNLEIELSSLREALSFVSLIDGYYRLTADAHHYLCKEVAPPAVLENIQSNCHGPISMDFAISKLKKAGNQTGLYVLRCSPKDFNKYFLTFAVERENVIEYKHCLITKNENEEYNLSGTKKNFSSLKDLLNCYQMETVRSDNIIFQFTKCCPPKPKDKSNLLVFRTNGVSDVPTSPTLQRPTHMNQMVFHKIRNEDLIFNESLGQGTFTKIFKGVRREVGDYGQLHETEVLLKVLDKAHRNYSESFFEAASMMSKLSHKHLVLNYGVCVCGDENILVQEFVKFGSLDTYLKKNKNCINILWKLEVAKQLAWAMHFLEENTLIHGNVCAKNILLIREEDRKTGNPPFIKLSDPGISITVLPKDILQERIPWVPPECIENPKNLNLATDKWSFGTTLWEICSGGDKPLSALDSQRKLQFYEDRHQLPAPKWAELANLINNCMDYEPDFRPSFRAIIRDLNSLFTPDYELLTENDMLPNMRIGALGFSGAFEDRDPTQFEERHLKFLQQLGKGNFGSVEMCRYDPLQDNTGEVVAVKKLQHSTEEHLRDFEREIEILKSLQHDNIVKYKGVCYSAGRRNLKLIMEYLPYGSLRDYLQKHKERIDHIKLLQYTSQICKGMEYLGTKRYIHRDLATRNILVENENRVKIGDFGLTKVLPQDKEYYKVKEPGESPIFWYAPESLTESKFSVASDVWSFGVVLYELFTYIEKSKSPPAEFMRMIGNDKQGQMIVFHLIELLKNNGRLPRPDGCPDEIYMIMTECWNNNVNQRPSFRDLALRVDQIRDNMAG
Experiment [3] deals with T1, Tyrosine-protein kinase JAK1. Briefly: Inhibition of human JAK1 using GEEPLYWSFPAKKK as substrate after 40 mins in presence of [gamma-33P-ATP] by scintillation counting method.
The species named for experiment [4] is Homo sapiens. The experiment is described as follows: Selectivity index, ratio of IC50 for human JAK2 to IC50 for human JAK1. In a few lines: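 Kinase activity assays run as a commercial service at Km ATP; IC50 values fitted from concentration-response data; ratio of JAK2 to JAK1 IC50.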

T1 sequence (P23458 whole entry): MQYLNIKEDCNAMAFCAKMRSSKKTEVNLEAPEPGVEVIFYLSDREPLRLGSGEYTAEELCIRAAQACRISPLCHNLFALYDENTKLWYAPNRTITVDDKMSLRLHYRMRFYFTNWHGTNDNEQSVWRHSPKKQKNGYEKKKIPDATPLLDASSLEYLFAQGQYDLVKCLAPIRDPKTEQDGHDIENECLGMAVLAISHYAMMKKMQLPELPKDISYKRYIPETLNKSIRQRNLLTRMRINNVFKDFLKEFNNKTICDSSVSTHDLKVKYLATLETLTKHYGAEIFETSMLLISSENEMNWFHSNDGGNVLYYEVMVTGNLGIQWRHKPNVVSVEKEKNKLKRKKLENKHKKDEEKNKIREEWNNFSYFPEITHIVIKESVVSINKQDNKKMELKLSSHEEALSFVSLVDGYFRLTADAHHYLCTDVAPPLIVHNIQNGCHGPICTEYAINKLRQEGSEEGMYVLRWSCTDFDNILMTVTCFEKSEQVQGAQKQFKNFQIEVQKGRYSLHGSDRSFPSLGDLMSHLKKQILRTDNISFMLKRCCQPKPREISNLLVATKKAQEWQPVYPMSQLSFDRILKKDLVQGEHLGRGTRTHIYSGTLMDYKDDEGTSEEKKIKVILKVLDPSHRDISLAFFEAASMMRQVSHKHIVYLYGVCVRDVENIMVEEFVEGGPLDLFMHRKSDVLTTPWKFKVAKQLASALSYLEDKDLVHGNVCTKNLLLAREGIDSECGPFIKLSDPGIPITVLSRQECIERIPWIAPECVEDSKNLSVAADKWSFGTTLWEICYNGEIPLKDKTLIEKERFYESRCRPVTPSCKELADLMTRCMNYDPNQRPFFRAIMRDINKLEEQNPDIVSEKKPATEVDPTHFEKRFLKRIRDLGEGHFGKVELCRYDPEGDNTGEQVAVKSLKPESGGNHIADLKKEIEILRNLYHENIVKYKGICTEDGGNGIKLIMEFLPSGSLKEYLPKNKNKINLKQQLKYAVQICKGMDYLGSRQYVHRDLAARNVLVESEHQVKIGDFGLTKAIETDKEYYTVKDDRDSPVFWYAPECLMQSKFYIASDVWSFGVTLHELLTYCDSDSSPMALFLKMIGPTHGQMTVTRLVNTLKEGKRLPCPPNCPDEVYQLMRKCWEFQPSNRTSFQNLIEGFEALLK

With `N#CCC(=O)N1CCC(Oc2ncnc3[nH]ccc23)CC1`, the inhibition in experiment [1] worked out at 35%.

On to `CN(c1ncnc2[nH]ccc12)[C@@H]1CCCN(C(=O)CC#N)C1`, for which the inhibition in experiment [1] worked out at 99%.

In the case of `N#CCC(=O)N1CCCC(COc2ncnc3[nH]ccc23)C1` (centres undefined), the inhibition in experiment [1] worked out at 30%.

On to `N#CCC(=O)N1C[C@H]2CCCN(c3ncnc4[nH]ccc34)[C@H]2C1`, for which, in experiment [1], the inhibition was 54%.

As for `CN(c1ncnc2[nH]ccc12)C1CCN(C(=O)CC#N)CC1`, the inhibition in experiment [1] stood at 49%.

As to `CN(c1ncnc2[nH]ccc12)[C@H]1CN(C(=S)Nc2cc(C(F)(F)F)cc(C(F)(F)F)c2)CC12CC2`, the 50% inhibitory concentration (IC50) in experiment [2] stood at 11000 nM; in experiment [3], 470 nM. Moreover, the Ratio IC50 in experiment [4] was found to be 23.

Turning to `CN(c1ncnc2[nH]ccc12)[C@H]1CN(S(=O)(=O)c2ccccc2)CC12CC2`, the half-inhibitory concentration (IC50) in experiment [2] worked out at 51 nM; in experiment [3], 9 nM. For the same molecule, in experiment [4], the Ratio IC50 is 5.7.

Turning to `CC(C)CC(=O)N1C[C@H](N(C)c2ncnc3[nH]ccc23)C2(CC2)C1`, the IC50 in experiment [2] came out at 1100 nM; in experiment [3] it was 77 nM. Further, the Ratio IC50 in experiment [4] was found to be 14.

For `CCCS(=O)(=O)N1C[C@H](N(C)c2ncnc3[nH]ccc23)C2(CC2)C1`, the 50% inhibitory concentration (IC50) in experiment [2] worked out at 36 nM; in experiment [3] it was 6.9 nM. In addition, the Ratio IC50 in experiment [4] worked out at 5.2.

For `CN(c1ncnc2[nH]ccc12)[C@H]1CN(S(=O)(=O)c2ccc3ccccc3c2)CC12CC2`, the IC50 was 150 nM in experiment [2] and 17 nM in experiment [3]. Besides, the Ratio IC50 in experiment [4] was determined as 8.8.

As for `CN(c1ncnc2[nH]ccc12)[C@H]1CN(C(=O)Nc2cc(Cl)ccc2Cl)CC12CC2`, the concentration for half-maximal inhibition (IC50) turned out to be 2800 nM in experiment [2] and 54 nM in experiment [3]. In addition, the Ratio IC50 in experiment [4] is 52.

Take `CN(c1ncnc2[nH]ccc12)[C@H]1CN(C(=O)Nc2ccc(Cl)cc2Cl)CC12CC2`: the results for the half-inhibitory concentration (IC50) in experiment [2] and in experiment [3] were 4700 nM and 120 nM, respectively. The Ratio IC50 in experiment [4] turned out to be 39.

Turning to `CN(c1ncnc2[nH]ccc12)[C@H]1CN(S(=O)(=O)c2ccc(F)cc2)CC12CC2`, the figures for the IC50 in experiment [2] and in experiment [3] were 50 nM and 9.4 nM, respectively. Besides, in experiment [4], the Ratio IC50 turned out to be 5.3.

For `CN(c1ncnc2[nH]ccc12)[C@H]1CN(S(=O)(=O)c2cccc([N+](=O)[O-])c2)CC12CC2`, the results for the IC50 in experiment [2] and in experiment [3] were 5.5 nM and 1.4 nM, respectively. Also, in experiment [4], the Ratio IC50 was 3.9.

With `CN(c1ncnc2[nH]ccc12)C1CN(C(=O)CC#N)CC12CC2` (racemic), the inhibition in experiment [1] was 95%.

`CN(c1ncnc2[nH]ccc12)[C@H]1CN(Cc2ccccc2)CC12CC2`: the 50% inhibitory concentration (IC50) in experiment [2] was found to be 98000 nM; in experiment [3], 120 nM. For the same molecule, the Ratio IC50 in experiment [4] stood at 820.

In the case of `CN(c1ncnc2[nH]ccc12)[C@H]1CN(C(=O)Nc2cccc(Cl)c2Cl)CC12CC2`, the results for the half-maximal inhibitory concentration (IC50) in experiment [2] and in experiment [3] were 1300 nM and 74 nM, respectively. For the same molecule, the Ratio IC50 in experiment [4] came to 18.

The values are drawn from ChEMBL document CHEMBL4257478, “Design, synthesis and evaluation of (R)-3-(7-(methyl(7H-pyrrolo[2,3-d]pyrimidin-4-yl)amino)-5-azaspiro[2.4]heptan-5-yl)-3-oxopropanenitrile as a JAK1-selective inhibitor” (Medchemcomm, 2018).
